Measurements as given in ChEMBL document CHEMBL1146536, “Pochonins A-F, new antiviral and antiparasitic resorcylic acid lactones from Pochonia chlamydosporia var. catenulata” (J Nat Prod, 2003).
Activity calls are given as the source filed them. The calls are words filed in the database; no cut-off is given here.

Columns and labels:
[1] = target: T1, Estrogen receptor beta (Homo sapiens, UniProt Q92731); assay: Agonist activity at ERbeta by fluorescence polarization assay; type: functional
[2] = tested on: Human alphaherpesvirus 1; assay: Antiviral activity against HSV1 F infected in african green monkey Vero cells assessed as reduction of virus-induced cytopathic effect by cellular replication assay; type: functional, organism-based
Method in brief: (§1)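 HSV1 strain F replication in Vero cells, 0.1 nM to 125 µM. IC50 is the concentration reducing viral cytopathic effect by 50%; Tox50 is the concentration reducing cell viability by 50%. SI = Tox50/IC50.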

[3] = tested on: Neospora caninum; assay: Antiparasitic activity against Neospora caninum NC-1 infected in african green monkey Vero cells treated 2 hrs postinfection by MMDA assay; type: functional, organism-based
[4] = Cytotoxicity against PCKC by crystal violet staining; set-up: species or system Gallus gallus; details: chicken
Method in brief: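 Uninfected compound-treated primary chicken kidney cells served as toxicity controls in the 120 h monolayer assay (200, 10, 1, 0.1 ppm). Viability judged microscopically or by crystal violet after 5 min MeOH fixation.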

[5] = tested on: Vero; assay: Cytotoxicity against african green monkey Vero cells at 10 uM by crystal violet staining; type: cell-based; details: chlorocebus sabaeus
[6] = target: T1, Estrogen receptor beta; assay: Agonist activity at ERbeta up to 10 uM by fluorescence polarization assay; type: functional
[7] = Selectivity index, ratio of cytotoxicity against african green monkey Vero cells to IC50 for HSV1 F; type: toxicity, cell-based; details: read-out: Selectivity Index; method in brief: as §1
[8] = tested on: Eimeria tenella; assay: Antiparasitic activity against Eimeria tenella Houghton infected in PCKC at 10 ppm treated 2 hrs postinfection by MMDA assay; type: functional, organism-based
Method in brief: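 Confluent primary chicken kidney cell monolayers (DMEM or RPMI with 10% FBS, glutamine, essential amino acids; 37 °C, 5% CO2) in 96-well plates infected with E. tenella Houghton; compounds added 2 h post infection at 200, 10, 1, 0.1 ppm. Stopped 120 h post infection; monolayer disruption scored microscopically or by crystal violet after MeOH fixation (2 full, 1 weak, 0 none).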

[9] = tested on: Vero; assay: Cytotoxicity against african green monkey Vero cells at 2.5 uM by crystal violet staining; type: cell-based; details: chlorocebus sabaeus
[10] = tested on: Eimeria tenella; assay: Antiparasitic activity against Eimeria tenella Houghton infected in PCKC at 1 ppm treated 2 hrs postinfection by MMDA assay; type: functional, organism-based
Method in brief: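 Primary chicken kidney cell monolayers grown to confluence with 10% FBS, glutamine and essential amino acids at 37 °C, 5% CO2, in 96-well plates. They were infected with E. tenella Houghton, and test samples were added 2 h post infection. Tested at 200, 10, 1 and 0.1 ppm; stopped at 120 h. Monolayer integrity was read microscopically or by MeOH fixation and crystal violet. Scored as full, weak, none or cytotoxic.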

[11] = tested on: Vero; assay: Cytotoxicity against african green monkey Vero cells by crystal violet staining; type: cell-based; details: chlorocebus sabaeus
[12] = Human alphaherpesvirus 1, F, Vero

T1 sequence (Q92731 whole entry): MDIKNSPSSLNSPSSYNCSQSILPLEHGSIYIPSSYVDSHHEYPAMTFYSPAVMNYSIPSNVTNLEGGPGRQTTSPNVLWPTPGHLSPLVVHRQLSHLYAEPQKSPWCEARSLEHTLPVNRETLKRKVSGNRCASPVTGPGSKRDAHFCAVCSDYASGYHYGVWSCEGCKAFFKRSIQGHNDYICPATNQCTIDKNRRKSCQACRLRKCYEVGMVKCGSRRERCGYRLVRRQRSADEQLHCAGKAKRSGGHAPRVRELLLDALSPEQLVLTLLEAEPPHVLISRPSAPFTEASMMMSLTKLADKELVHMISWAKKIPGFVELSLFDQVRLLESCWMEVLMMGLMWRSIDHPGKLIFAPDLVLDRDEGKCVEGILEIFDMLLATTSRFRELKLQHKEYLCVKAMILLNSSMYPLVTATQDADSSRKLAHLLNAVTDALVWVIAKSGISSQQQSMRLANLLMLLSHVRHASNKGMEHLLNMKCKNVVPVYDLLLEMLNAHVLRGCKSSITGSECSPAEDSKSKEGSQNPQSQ

For `COc1cc(O)c2c(c1)/C=C/CCC[C@H](O)CCC[C@H](C)OC2=O`, the Activity [1] was “inactive” and the Activity [2] was “inactive”.
For `C[C@H]1CCC[C@H](O)CCCCCc2cc(O)cc(O)c2C(=O)O1`, the Activity [2] was “inactive”.
With `C[C@H]1CCCC(=O)CCCCCc2cc(O)cc(O)c2C(=O)O1` (stereo in doubt; 16) the Activity [2] was “inactive”.
With `C[C@H]1CCCC(=O)CCCCCc2cc(O)cc(O)c2C(=O)O1` (stereo in doubt; 16) [ZEARALANONE] the EC50 [1] was 0.038 µM.
For `C[C@H]1CCC[C@@H](O)CCCCCc2cc(O)cc(O)c2C(=O)O1` (stereo in doubt; 17) [TALERANOL], the IC50 ([2]; vero) was 1.5 µM.
With `C[C@H]1CCCC(=O)CCCCCc2cc(O)cc(O)c2C(=O)O1` (stereo in doubt; 19) the Activity [2] was “inactive”.
`C[C@H]1CCCC(=O)CCCCCc2cc(O)cc(O)c2C(=O)O1` (stereo in doubt; 19) [ZEARALANONE] showed an EC50 [1] of 0.66 µM.
With `C[C@H]1CCC[C@@H](O)CCCCCc2cc(O)cc(O)c2C(=O)O1` (stereo in doubt; 21) [TALERANOL] the IC50 ([2]; vero) was 15 µM.
With `C[C@H]1C/C=C/CC/C=C/C(=O)Cc2cc(O[C@@H]3O[C@H](CO)[C@@H](O)[C@H]3O)cc(O)c2C(=O)O1` [MONOCILLIN II GLYCOSIDE] the Activity [3] was “inactive”, the Activity [4] was “Toxic” and the Activity [5] was “Toxic”. The Activity [6] was “inactive”.
For `C[C@@H]1C[C@H]2O[C@@H]2CC/C=C/C(=O)Cc2cc(O)cc(O)c2C(=O)O1` [MONOCILLIN III], the Activity [3] was “inactive”, the IC50 [2, 12] was 0.4 µM and the selectivity ratio [7] was 7.5. For the same compound, the Activity [6] was “inactive”.
In the case of `C[C@H]1C[C@H]2O[C@@H]2CC/C=C/C(=O)Cc2c(Cl)c(O)cc(O)c2C(=O)O1` [POCHONIN A], the Activity [8] is reported as “Active”, the Activity [3] is reported as “inactive” and the IC50 [2, 12] is reported as 2 µM. The Activity [6] was “inactive”.
With `C[C@H]1C[C@H]2O[C@@H]2C[C@H](O)/C=C/C(=O)Cc2c(Cl)c(O)cc(O)c2C(=O)O1` [POCHONIN B] the Activity [3] was “inactive”, the Activity [4] was “Toxic” and the IC50 [2, 12] was 10 µM. For the same compound, the Activity [6] was “inactive”.
With `C[C@H]1C[C@H](O)C(Cl)/C=C\C=C\C(=O)Cc2c(Cl)c(O)cc(O)c2C(=O)O1` (stereo not given in full) [POCHONIN C] the Activity [3] was “inactive”, the Activity [4] was “Toxic” and the IC50 [2, 12] was 6 µM. The Activity [6] was “inactive”.
For `C[C@@H]1C/C=C/CC/C=C/C(=O)Cc2c(Cl)c(O)cc(O)c2C(=O)O1` [POCHONIN D], the Activity [3] was “inactive”, the Activity [4] was “Toxic” and the Activity [2] was “inactive”. For the same compound, the Activity [9] was “Toxic” and the Activity [6] was “inactive”.
For `C[C@H]1C/C=C/C(O)C/C=C/C(=O)Cc2c(Cl)c(O)cc(O)c2C(=O)O1` (stereo not given in full) [POCHONIN E], the Activity [3] was “inactive”, the Activity [4] was “Toxic” and the IC50 [2, 12] was 1.5 µM. The Activity [6] was “inactive”.
In the case of `CC/C=C\[C@H](O)[C@H](O)C1=C(C)C(=O)[C@]2(O1)C(=O)N[C@@](OC)(C(=O)c1ccccc1)[C@@H]2O` [PSEUROTIN A], the Activity [8] is reported as “Active”, the Activity [3] is reported as “inactive” and the IC50 [2, 12] is reported as 50 µM. It also gave a selectivity ratio [7] of 6.
With `C[C@@H]1C[C@H]2O[C@@H]2/C=C\C=C\C(=O)Cc2c(Cl)c(O)cc(O)c2C(=O)O1` [RADICICOL] the Activity [8] was “Active”, the Activity [3] was “inactive” and the Activity [4] was “Toxic”. For the same compound, the IC50 [2, 12] was 0.2 µM, the Activity [10] was “inactive” and the Activity [11] was “Toxic”.
With `C[C@H]1C[C@H]2O[C@@H]2CCCCC(=O)Cc2c(Cl)c(O)cc(O)c2C(=O)O1` [TETRAHYDROMONORDEN] the Activity [8] was “Active”, the Activity [3] was “inactive” and the IC50 [2, 12] was 1.5 µM. The Activity [10] was “inactive” and the Activity [6] was “inactive”.
For `C[C@H]1CCCC(=O)CCC/C=C/c2cc(O)cc(O)c2C(=O)O1` [ZEARALENONE], the EC50 [1] was 0.11 µM and the Activity [2] was “inactive”.
